Reference: ChEMBL document CHEMBL1132578, “New peptidic cysteine protease inhibitors derived from the electrophilic alpha-amino acid aziridine-2,3-dicarboxylic acid” (J Med Chem, 1999)
Blank lines part the entries; values can stand above or below the molecule they belong to.

Columns and labels:
[1] = target: T1, Pro-cathepsin H (Homo sapiens, UniProt P09668); test: Compound was evaluated for inhibition constant for the non-time dependent inhibition of Cathepsin H.
T1 sequence (P09668 whole entry): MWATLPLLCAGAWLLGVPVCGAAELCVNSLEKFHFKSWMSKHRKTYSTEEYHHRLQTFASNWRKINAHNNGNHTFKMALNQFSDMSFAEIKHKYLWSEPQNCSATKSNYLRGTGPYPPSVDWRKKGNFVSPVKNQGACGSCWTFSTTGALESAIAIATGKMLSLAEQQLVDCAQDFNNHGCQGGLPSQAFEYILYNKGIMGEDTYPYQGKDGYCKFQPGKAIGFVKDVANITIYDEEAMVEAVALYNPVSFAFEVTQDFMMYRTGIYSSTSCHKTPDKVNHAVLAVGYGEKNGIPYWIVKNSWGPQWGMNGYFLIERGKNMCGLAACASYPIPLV

[2] = target: T2, Papain (Carica papaya) (UniProt P00784)
T2 sequence (whole entry): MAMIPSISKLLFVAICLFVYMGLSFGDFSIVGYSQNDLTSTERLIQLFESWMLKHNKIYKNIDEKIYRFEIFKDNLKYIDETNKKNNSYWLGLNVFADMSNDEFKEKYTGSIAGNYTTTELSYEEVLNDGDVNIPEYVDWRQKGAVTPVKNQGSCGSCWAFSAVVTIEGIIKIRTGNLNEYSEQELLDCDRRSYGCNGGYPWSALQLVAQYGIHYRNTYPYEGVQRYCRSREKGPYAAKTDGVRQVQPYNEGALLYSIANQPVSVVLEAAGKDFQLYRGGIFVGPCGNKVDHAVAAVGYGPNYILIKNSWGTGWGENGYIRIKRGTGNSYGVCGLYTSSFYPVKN

[3] = target: T2, Papain (Carica papaya); test: pH dependency of inhibition of papain without the compound at pH 5.2 mean values from five assays.
Summary of the method: (§1)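 Papain (0.5 mg/mL) with 1.49 mM L-BAPA, with or without 17 µM inhibitor for 30 min, at pH 5.2–8.0 (citrate pH 4–6, phosphate pH 6–8), 25 °C; nitroanilide release read at 405 nm. Activities are means of five assays; percent inhibition compares inhibited and uninhibited activity.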

[4] = target: T2, Papain (Carica papaya); remark: listed apart in the source
[5] = target: T2, Papain (Carica papaya); test: pH dependency of inhibition of papain without the compound at pH 6.0 mean values from five assays.; summary of the method: as §1
[6] = target: T2, Papain (Carica papaya); test: pH dependency of inhibition of papain without the compound at pH 6.5 mean values from five assays.; summary of the method: as §1
[7] = target: T2, Papain (Carica papaya); remark: listed apart in the source
[8] = target: T2, Papain (Carica papaya); remark: listed apart in the source
[9] = target: T3, Calpain-1 catalytic subunit (Homo sapiens, UniProt P07384); test: Compound was evaluated for inhibition constant for the non-time dependent inhibition of Calpain 1; no inhibition; design: species or system Sus scrofa
T3 sequence (P07384 whole entry): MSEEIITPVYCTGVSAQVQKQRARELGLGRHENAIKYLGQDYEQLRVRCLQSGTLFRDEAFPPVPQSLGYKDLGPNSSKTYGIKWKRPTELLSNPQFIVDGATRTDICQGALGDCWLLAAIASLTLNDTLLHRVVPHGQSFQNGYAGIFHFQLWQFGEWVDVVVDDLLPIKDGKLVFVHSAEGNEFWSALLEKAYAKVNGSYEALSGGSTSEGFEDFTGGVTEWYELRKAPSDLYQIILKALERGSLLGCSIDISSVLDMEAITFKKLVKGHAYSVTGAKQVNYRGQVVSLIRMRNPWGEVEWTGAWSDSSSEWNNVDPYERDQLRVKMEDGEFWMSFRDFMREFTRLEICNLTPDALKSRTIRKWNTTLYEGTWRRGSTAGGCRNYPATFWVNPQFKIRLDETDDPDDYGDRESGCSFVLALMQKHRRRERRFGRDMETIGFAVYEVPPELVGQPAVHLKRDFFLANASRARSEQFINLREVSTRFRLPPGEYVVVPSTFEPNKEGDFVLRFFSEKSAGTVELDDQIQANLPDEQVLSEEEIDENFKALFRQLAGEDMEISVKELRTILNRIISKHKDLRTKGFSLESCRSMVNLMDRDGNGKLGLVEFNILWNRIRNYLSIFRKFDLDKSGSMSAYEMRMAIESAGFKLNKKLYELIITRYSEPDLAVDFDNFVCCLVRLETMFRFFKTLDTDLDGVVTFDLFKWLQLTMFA

[10] = target: T2, Papain (Carica papaya); test: pH dependency of inhibition of papain without the compound at pH 8.0 mean values from five assays.; summary of the method: as §1
[11] = target: T2, Papain (Carica papaya); test: pH dependency of inhibition of papain with the compound at pH 6.0 [I] = 17 uM, incubation time = 30 minutes, [S] = 1.49 mM L-BAPA, [E] = 0.5 mg m/L; summary of the method: as §1
[12] = target: Procathepsin L (Homo sapiens) (UniProt P07711); conditions: Paramecium tetraurelia
Procathepsin L (Homo sapiens), sequence (P07711 114-333 limits assumed): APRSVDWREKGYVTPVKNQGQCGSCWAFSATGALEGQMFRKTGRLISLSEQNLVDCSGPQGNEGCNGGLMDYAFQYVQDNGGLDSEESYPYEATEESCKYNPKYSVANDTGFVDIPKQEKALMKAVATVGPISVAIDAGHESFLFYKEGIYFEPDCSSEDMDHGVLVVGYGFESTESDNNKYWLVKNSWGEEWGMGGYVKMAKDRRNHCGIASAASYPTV

[13] = target: T2, Papain (Carica papaya); test: pH dependency of inhibition of papain with the compound at pH 6.5 [I] = 17 uM, incubation time = 30 minutes, [S] = 1.49 mM L-BAPA, [E] = 0.5 mg m/L; summary of the method: as §1
[14] = target: T2, Papain (Carica papaya); test: Percent inhibition of papain by the compound at pH 6.5; conditions: concentration not given here; summary of the method: as §1
[15] = target: T2, Papain (Carica papaya); test: Percent inhibition of papain by the compound at pH 7.0; conditions: concentration not given here; summary of the method: as §1
[16] = target: Cathepsin B (Bos taurus) (UniProt P07688)
[17] = target: T2, Papain (Carica papaya); test: pH dependency of inhibition of papain without the compound at pH 7.0 mean values from five assays.; summary of the method: as §1
[18] = target: T2, Papain (Carica papaya); test: Percent inhibition of papain by the compound at pH 8.0; conditions: concentration not given here; summary of the method: as §1
[19] = target: T2, Papain (Carica papaya); test: Percent inhibition of papain by the compound at pH 6.0; conditions: concentration not given here; summary of the method: as §1
[20] = target: T2, Papain (Carica papaya); test: pH dependency of inhibition of papain with the compound at pH 5.2 [I] = 17 uM, incubation time = 30 minutes, [S] = 1.49 mM L-BAPA, [E] = 0.5 mg m/L; summary of the method: as §1
[21] = target: T2, Papain (Carica papaya); test: Percent inhibition of papain by the compound at pH 5.2; conditions: concentration not given here; summary of the method: as §1
[22] = target: T2, Papain (Carica papaya); test: pH dependency of inhibition of papain with the compound at pH 8.0 [I] = 17 uM, incubation time = 30 minutes, [S] = 1.49 mM L-BAPA, [E] = 0.5 mg m/L; summary of the method: as §1
[23] = target: T2, Papain (Carica papaya); test: pH dependency of inhibition of papain with the compound at pH 7.0 [I] = 17 uM, incubation time = 30 minutes, [S] = 1.49 mM L-BAPA, [E] = 0.5 mg m/L; summary of the method: as §1
[24] = target: Cathepsin B (Bos taurus) (UniProt P07688); test: Evaluated for second-order rate constants for the inactivation of mammalian lysosomal cathepsin B.
[25] = target: T2, Papain (Carica papaya); test: Second-order rate constants for the inactivation of papain (vacuolar plant enzyme)
Summary of the method: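 Papain with L-BAPA (405 nm) in 50 mM phosphate pH 6.5, 5 mM EDTA, 5 mM cysteine, or with Z-Phe-Arg-AMC in phosphate pH 6.5 with DTT, EDTA, Brij 35; 25 °C. kobs at 3–7 inhibitor concentrations, continuous or dilution assay; k2nd = ki/Ki, or from linear kobs vs [I] when unsaturated; substrate-corrected (Km 2.5 mM L-BAPA, 0.09 mM Z-Phe-Arg-AMC).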

[26] = target: Procathepsin L (Homo sapiens) (UniProt P07711); test: Evaluated for second-order rate constants for the inactivation of mammalian lysosomal cathepsin L.
[27] = target: calpain I; test: Inhibition constant for the non time dependent inhibition of calpain I
[28] = target: T1, Pro-cathepsin H; test: Inhibition constant for the non time dependent inhibition of Cathepsin H; no inhibition

Ki [1]: 210 µM
ki/Ki [2]: 6.83 M⁻¹ s⁻¹
Activity [3]: 6.54 mU/mL
ki/Ki [4]: 7.07 M⁻¹ s⁻¹
Activity [5]: 7.33 mU/mL
Activity [6]: 7.38 mU/mL
ki/Ki [7]: 1.2 M⁻¹ s⁻¹
ki/Ki [8]: 6.8 M⁻¹ s⁻¹
Ki [9]: Not Active
Activity [10]: 7.31 mU/mL
Activity [11]: 1.38 mU/mL
ki/Ki [12]: 1.08 M⁻¹ s⁻¹
Activity [13]: 0.98 mU/mL
inhibition [14]: 86.7%
inhibition [15]: 89.8%
ki/Ki [16]: 2.08 M⁻¹ s⁻¹
Activity [17]: 7.33 mU/mL
inhibition [18]: 89.7%
inhibition [19]: 81.1%
Activity [20]: 1.86 mU/mL
inhibition [21]: 71.6%
Activity [22]: 0.75 mU/mL
Activity [23]: 0.75 mU/mL
Structure (SMILES): CCOC(=O)[C@@H]1[C@@H](C(=O)OCC)N1C(=O)[C@H](Cc1ccccc1)NC(=O)OC(C)(C)C

ki/Ki [24]: 1.12 M⁻¹ s⁻¹
ki/Ki [25]: 1.22 M⁻¹ s⁻¹
ki/Ki [26]: 5.08 M⁻¹ s⁻¹
Ki [27]: 160 µM
Ki [28]: Not Active
Structure (SMILES): CCOC(=O)[C@@H]1[C@@H](C(=O)OCC)N1C(=O)[C@H](C)NC(=O)OCc1ccccc1
